# Test results reported in ChEMBL document CHEMBL4665831, “Ultrapotent Inhibitor of Clostridioides difficile Growth, Which Suppresses Recurrence In Vivo” (J Med Chem, 2020).
# How the values were obtained:
# Clostridioides difficile [1] = assay: Antimicrobial activity against Clostridioides difficile NR-13432 isolate 6 assessed as reduction in microbial growth after 48 hrs by broth microdilution method; type: functional
# Summary of the method: (§1)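 Broth microdilution: a 0.5 McFarland suspension was diluted in brain heart infusion supplemented (BHIS) broth to ~5 × 10^5 CFU/mL. Agents were serially diluted and plates incubated anaerobically at 37°C for 48 h.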
# Clostridioides difficile [2] = assay: Antimicrobial activity against Clostridioides difficile NR-13435 isolate 9 assessed as reduction in microbial growth after 48 hrs by broth microdilution method; type: functional; summary of the method: as §1
# Clostridioides difficile [3] = assay: Antimicrobial activity against Clostridioides difficile NR-32883 P2 assessed as reduction in microbial growth after 48 hrs by broth microdilution method; type: functional; summary of the method: as §1
# Clostridioides difficile [4] = assay: Antimicrobial activity against Clostridioides difficile ATCC 43255 assessed as reduction in microbial growth after 48 hrs by broth microdilution method; type: functional; summary of the method: as §1
# Enterococcus faecium = assay: Antimicrobial activity against vancomycin-resistant Enterococcus faecium ATCC 700221 assessed as reduction in microbial growth after 48 hrs by CLSI based broth microdilution method; type: functional
# Summary of the method: (§2)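 CLSI broth microdilution: strains were grown aerobically overnight on tryptone soy agar at 37°C. A 0.5 McFarland suspension was diluted to ~5 × 10^5 CFU/mL in cation-adjusted Mueller-Hinton broth (E. coli) or tryptone soy broth (enterococci), and agents were serially diluted.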
# Escherichia coli = assay: Antimicrobial activity against Escherichia coli JW55031 harboring TolC mutant assessed as reduction in microbial growth after 48 hrs by CLSI based broth microdilution method; type: functional; summary of the method: as §2
# Clostridioides difficile [5] = assay: Potency index, ratio of vancomycin MIC to test compound MIC for antibacterial activity against Clostridioides difficile NR-13432 isolate 6; type: functional
# Clostridioides difficile [6] = assay: Potency index, ratio of vancomycin MIC to test compound MIC for antibacterial activity against Clostridioides difficile NR-13435 isolate 9; type: functional
# Clostridioides difficile [7] = assay: Potency index, ratio of vancomycin MIC to test compound MIC for antibacterial activity against Clostridioides difficile NR-32883 P2; type: functional
# Clostridioides difficile [8] = assay: Potency index, ratio of vancomycin MIC to test compound MIC for antibacterial activity against Clostridioides difficile NR-32891 P13; type: functional
# Clostridioides difficile [9] = assay: Potency index, ratio of vancomycin MIC to test compound MIC for antibacterial activity against Clostridioides difficile NR-32895 P19; type: functional
# Clostridioides difficile [10] = assay: Potency index, ratio of vancomycin MIC to test compound MIC for antibacterial activity against Clostridioides difficile ATCC 43255; type: functional
# Caco-2 = assay: Cytotoxicity against human Caco-2 cells assessed as reduction in cell viability at >64 ug/ml after 2 hrs by MTS assay; type: cell-based; conditions: caco-2, 2 h, dose >64 µg/ml
# Summary of the method: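 Caco-2 cells were exposed to compound for 2 h, then to MTS reagent for 4 h, and absorbance was read at 490 nm. Testing was in triplicate, and viability was expressed as percent of DMSO-treated cells.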
# [11] = Apparent permeability across apical to basolateral side in human Caco-2 cells; type: ADME, cell-based
# Summary of the method: (§3)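 Bidirectional Caco-2 monolayer transport was run by a contract lab. Papp = (V_R·C_R,end/Δt)·1/[A·(C_D,mid − C_R,mid)]. Donor mid-point is the mean of the 0-min and end donor concentrations; receiver mid-point is half the end receiver concentration. Concentrations were taken as LC peak areas.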
# [12] = Apparent permeability across basolateral to apical side in human Caco-2 cells; type: ADME, cell-based; summary of the method: as §3
# Lactobacillus gasseri = assay: Antibacterial activity against Lactobacillus gasseri HM-400 assessed as reduction in microbial growth after 48 hrs by broth microdilution method
# Summary of the method: (§4)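 Gut commensal MICs by broth microdilution: a 0.5 McFarland suspension was diluted to ~5 × 10^5 CFU/mL in BHIS broth (Bacteroides) or MRS broth (Lactobacillus). Agents were serially diluted and incubated 48 h at 37°C. MIC was read by visual inspection of growth.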
# Lactobacillus crispatus = assay: Antibacterial activity against Lactobacillus crispatus HM-103 assessed as reduction in microbial growth after 48 hrs by broth microdilution method; summary of the method: as §4
# Bacteroides fragilis [13] = assay: Antibacterial activity against Bacteroides fragilis HM-711 assessed as reduction in microbial growth after 48 hrs by broth microdilution method; type: organism-based; summary of the method: as §4
# Bacteroides fragilis [14] = assay: Antibacterial activity against Bacteroides fragilis HM-709 assessed as reduction in microbial growth after 48 hrs by broth microdilution method; type: organism-based; summary of the method: as §4
# Phocaeicola dorei = assay: Antibacterial activity against Bacteroides dorei HM-719 assessed as reduction in microbial growth after 48 hrs by broth microdilution method; type: organism-based; summary of the method: as §4
# Clostridioides difficile [15] = assay: Antibacterial activity against Clostridioides difficile ATCC 43255 infected in CDI mouse model assessed as survival rate at 50 mg/kg, po for 5 days relative to control; type: functional; conditions: ATCC 43255, po, 120 h, time 5 day
# Clostridioides difficile [16] = assay: Antibacterial activity against Clostridioides difficile ATCC 43255 infected in CDI mouse model assessed as survival rate at 50 mg/kg, po for 5 days and measured on day 21 relative to control; type: functional; conditions: ATCC 43255, po, 504 h, time 21 day
# [17] = Selectivity ratio of MIC for antibacterial activity against Bacteroides fragilis HM-711 to antibacterial activity against Clostridioides difficile NR-13435 isolate 9; type: ADME
# [18] = Selectivity ratio of MIC for antibacterial activity against Bacteroides fragilis HM-711 to antibacterial activity against Clostridioides difficile NR-32883 P2; type: ADME
# [19] = Selectivity ratio of MIC for antibacterial activity against Bacteroides fragilis HM-711 to antibacterial activity against Clostridioides difficile NR-32895 P19; type: ADME
# [20] = Selectivity ratio of MIC for antibacterial activity against Bacteroides fragilis HM-711 to antibacterial activity against Clostridioides difficile ATCC 43255; type: ADME
# [21] = Selectivity ratio of MIC for antibacterial activity against Bacteroides fragilis HM-709 to antibacterial activity against Clostridioides difficile NR-32883 P2; type: ADME
# [22] = Selectivity ratio of MIC for antibacterial activity against Bacteroides fragilis HM-709 to antibacterial activity against Clostridioides difficile NR-32895 P19; type: ADME
# [23] = Selectivity ratio of MIC for antibacterial activity against Bacteroides fragilis HM-709 to antibacterial activity against Clostridioides difficile NR-32904 P30; type: ADME
# [24] = Selectivity ratio of MIC for antibacterial activity against Bacteroides fragilis HM-709 to antibacterial activity against Clostridioides difficile ATCC 43255; type: ADME
# [25] = Selectivity ratio of MIC for antibacterial activity against Bacteroides dorei HM-719 to antibacterial activity against Clostridioides difficile NR-13435 isolate 9; type: ADME
# [26] = Selectivity ratio of MIC for antibacterial activity against Bacteroides dorei HM-719 to antibacterial activity against Clostridioides difficile NR-32883 P2; type: ADME
# [27] = Selectivity ratio of MIC for antibacterial activity against Bacteroides dorei HM-719 to antibacterial activity against Clostridioides difficile NR-32891 P13; type: ADME
# [28] = Selectivity ratio of MIC for antibacterial activity against Bacteroides dorei HM-719 to antibacterial activity against Clostridioides difficile NR-32895 P19; type: ADME
# [29] = Selectivity ratio of MIC for antibacterial activity against Bacteroides dorei HM-719 to antibacterial activity against Clostridioides difficile NR-32904 P30; type: ADME
# [30] = Selectivity ratio of MIC for antibacterial activity against Bacteroides dorei HM-719 to antibacterial activity against Clostridioides difficile ATCC 43255; type: ADME
structure (smiles),measurement,setting,value
O=C(Nc1nnc(-c2cc(Cl)cc(Cl)c2)o1)c1ccc(SC(F)(F)F)cc1,MIC,Clostridioides difficile [1],0.07 µM
same,MIC,Clostridioides difficile [2],7 nM
same,MIC,Clostridioides difficile [3],0.02 µM
same,MIC,Clostridioides difficile [4],0.04 µM
same,MIC,Enterococcus faecium,0.29 µM
same,MIC,Escherichia coli,9.2 µM
same,Ratio,Clostridioides difficile [5],2.5
same,Ratio,Clostridioides difficile [6],2.5
same,Ratio,Clostridioides difficile [7],2.5
same,Ratio,Clostridioides difficile [8],2.5
same,Ratio,Clostridioides difficile [9],2.5
same,Ratio,Clostridioides difficile [10],2.5
same,Activity,Caco-2,Non-Toxic
same,Papp,[11],0.2 10^-6 cm/s
same,Papp,[12],0.1 10^-6 cm/s
same,MIC,Lactobacillus gasseri,36.8 µM
same,MIC,Lactobacillus crispatus,36.8 µM
same,MIC,Bacteroides fragilis [13],4.6 µM
same,MIC,Bacteroides fragilis [14],2.3 µM
same,MIC,Phocaeicola dorei,4.6 µM
same,survival at 50 mg/kg,Clostridioides difficile [15],66.7%
same,survival at 50 mg/kg,Clostridioides difficile [16],100%
same,Selectivity ratio,[17],100
same,Selectivity ratio,[18],100
same,Selectivity ratio,[19],100
same,Selectivity ratio,[20],100
same,Selectivity ratio,[21],100
same,Selectivity ratio,[22],100
same,Selectivity ratio,[23],100
same,Selectivity ratio,[24],100
same,Selectivity ratio,[25],100
same,Selectivity ratio,[26],100
same,Selectivity ratio,[27],100
same,Selectivity ratio,[28],100
same,Selectivity ratio,[29],100
same,Selectivity ratio,[30],100
